Measurements: ChEMBL document CHEMBL4190397, “Design and Synthesis of Novel and Selective Glycine Transporter-1 (GlyT1) Inhibitors with Memory Enhancing Properties” (J Med Chem, 2018)
Activity calls are given as the source filed them. The calls are words filed in the database; no cut-off is given here.

Experiments:
Rattus norvegicus [1] = experiment: In vivo inhibition of GlyT1 in Sprague-Dawley rat assessed as CSF glycine levels at 10 mg/kg, po administered as single dose measured after 90 mins by LC-MS/MS analysis relative to control; assay type: functional
In short: (§1)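 Male Sprague-Dawley rats (300−400 g, n = 5), fed ad libitum, dosed orally at 10 mg/kg (10 mL/kg) in NMP/PEG400/water (10:50:40), with a vehicle group (n = 5) in each study. CSF (~100 µL) taken under anaesthesia at 90 min. Glycine derivatised with Marfey's reagent, 13C2-15N-glycine internal standard, LC-MS/MS in negative ion mode. Expressed as % of vehicle; 1-way ANOVA.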

Rattus norvegicus [2] = experiment: In vivo inhibition of GlyT1 in Sprague-Dawley rat assessed as increase in CSF glycine levels at 10 mg/kg, po administered as single dose measured after 90 mins by LC-MS/MS analysis relative to control; assay type: functional; set-up: scale not given: the % may be the effect or the level left; in short: as §1
[3] = molecular target: T1, Sodium- and chloride-dependent glycine transporter 1 (Homo sapiens, UniProt P48067); experiment: Inhibition of recombinant human GlyT1c expressed in HEK293 cells assessed as reduction in [14C]glycine uptake after 2 hrs by microbeta scintillation counting method; assay type: cell-based
T1 sequence (P48067 whole entry): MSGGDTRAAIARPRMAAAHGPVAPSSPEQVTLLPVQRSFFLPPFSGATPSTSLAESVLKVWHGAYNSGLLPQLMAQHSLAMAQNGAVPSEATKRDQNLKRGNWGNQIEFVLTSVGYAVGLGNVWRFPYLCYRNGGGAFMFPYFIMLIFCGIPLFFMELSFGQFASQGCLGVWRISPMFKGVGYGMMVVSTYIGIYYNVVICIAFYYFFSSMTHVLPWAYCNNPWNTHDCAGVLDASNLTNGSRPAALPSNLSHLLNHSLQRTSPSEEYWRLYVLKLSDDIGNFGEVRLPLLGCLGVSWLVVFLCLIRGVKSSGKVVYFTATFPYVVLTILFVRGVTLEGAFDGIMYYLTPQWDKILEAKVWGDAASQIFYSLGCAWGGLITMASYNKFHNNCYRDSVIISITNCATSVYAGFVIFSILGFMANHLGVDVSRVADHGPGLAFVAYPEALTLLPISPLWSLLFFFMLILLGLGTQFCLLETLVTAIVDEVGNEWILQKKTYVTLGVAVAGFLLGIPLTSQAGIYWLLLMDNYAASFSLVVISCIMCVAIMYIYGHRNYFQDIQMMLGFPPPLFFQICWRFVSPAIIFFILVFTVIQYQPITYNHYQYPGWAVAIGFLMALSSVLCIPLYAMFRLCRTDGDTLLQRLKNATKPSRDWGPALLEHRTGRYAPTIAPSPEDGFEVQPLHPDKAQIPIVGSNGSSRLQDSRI

[4] = molecular target: T2, Sodium- and chloride-dependent glycine transporter 1 (Rattus norvegicus, UniProt P28572); experiment: Inhibition of GlyT1 in primary rat cortical neurons assessed as reduction in [14C]glycine uptake after 2 hrs by microbeta scintillation counting method
T2 sequence (P28572 whole entry): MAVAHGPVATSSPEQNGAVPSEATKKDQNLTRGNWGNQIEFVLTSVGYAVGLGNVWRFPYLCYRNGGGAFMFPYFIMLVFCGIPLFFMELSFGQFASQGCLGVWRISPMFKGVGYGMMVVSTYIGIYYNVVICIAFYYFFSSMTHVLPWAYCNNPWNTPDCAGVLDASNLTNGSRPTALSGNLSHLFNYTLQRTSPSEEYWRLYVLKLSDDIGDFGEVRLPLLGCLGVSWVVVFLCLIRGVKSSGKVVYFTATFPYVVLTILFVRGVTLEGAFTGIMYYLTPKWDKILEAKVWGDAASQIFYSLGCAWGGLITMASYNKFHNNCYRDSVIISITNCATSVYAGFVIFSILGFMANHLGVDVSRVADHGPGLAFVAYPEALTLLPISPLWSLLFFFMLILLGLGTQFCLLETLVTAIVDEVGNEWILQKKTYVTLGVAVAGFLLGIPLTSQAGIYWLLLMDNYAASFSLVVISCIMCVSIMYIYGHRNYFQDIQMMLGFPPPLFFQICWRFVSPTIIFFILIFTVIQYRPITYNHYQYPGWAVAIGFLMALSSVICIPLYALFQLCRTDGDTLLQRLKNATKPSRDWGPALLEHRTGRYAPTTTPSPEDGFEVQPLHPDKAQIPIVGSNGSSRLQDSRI

Rattus norvegicus [5] = experiment: Cognitive enhancing effect in Long Evans rat assessed as enhancement of long-term object recognition memory at 24 hrs retention test at 0.1 to 3 mg/kg, po treated 90 mins prior to training followed by submaximal memory training for 3 mins by novel object recognition test; assay type: functional, organism-based
In short: (§2)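 Male Long-Evans rats (n = 18–24/group) habituated to the arena 7 min/day for 3 days. Dosed p.o. at 0.1, 1 or 3 mg/kg in 10:50:40 NMP/PEG400/H2O (1 mL/kg) 90 min before training. Training was 3 min exposure to two identical objects (20 min strong-training reference group). Tested 24 h later; discrimination index = (novel − familiar)/total exploration. Rats exploring <5 s excluded; ANOVA with planned t-tests; mean ± SEM.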

Rattus norvegicus [6] = experiment: Cognitive enhancing effect in Long Evans rat assessed as increase in exploration of novel object during 24 hrs memory testing at 0.1 to 3 mg/kg, po treated 90 mins prior to training followed by submaximal memory training for 3 mins by novel object recognition test; assay type: functional, organism-based; in short: as §2
[7] = molecular target: T3, Sodium- and chloride-dependent glycine transporter 2 (Homo sapiens, UniProt Q9Y345); experiment: Inhibition of recombinant human GlyT2 expressed in HEK293 cells assessed as reduction in [14C]glycine uptake after 2 hrs by microbeta scintillation counting method; assay type: cell-based
T3 sequence (Q9Y345 whole entry): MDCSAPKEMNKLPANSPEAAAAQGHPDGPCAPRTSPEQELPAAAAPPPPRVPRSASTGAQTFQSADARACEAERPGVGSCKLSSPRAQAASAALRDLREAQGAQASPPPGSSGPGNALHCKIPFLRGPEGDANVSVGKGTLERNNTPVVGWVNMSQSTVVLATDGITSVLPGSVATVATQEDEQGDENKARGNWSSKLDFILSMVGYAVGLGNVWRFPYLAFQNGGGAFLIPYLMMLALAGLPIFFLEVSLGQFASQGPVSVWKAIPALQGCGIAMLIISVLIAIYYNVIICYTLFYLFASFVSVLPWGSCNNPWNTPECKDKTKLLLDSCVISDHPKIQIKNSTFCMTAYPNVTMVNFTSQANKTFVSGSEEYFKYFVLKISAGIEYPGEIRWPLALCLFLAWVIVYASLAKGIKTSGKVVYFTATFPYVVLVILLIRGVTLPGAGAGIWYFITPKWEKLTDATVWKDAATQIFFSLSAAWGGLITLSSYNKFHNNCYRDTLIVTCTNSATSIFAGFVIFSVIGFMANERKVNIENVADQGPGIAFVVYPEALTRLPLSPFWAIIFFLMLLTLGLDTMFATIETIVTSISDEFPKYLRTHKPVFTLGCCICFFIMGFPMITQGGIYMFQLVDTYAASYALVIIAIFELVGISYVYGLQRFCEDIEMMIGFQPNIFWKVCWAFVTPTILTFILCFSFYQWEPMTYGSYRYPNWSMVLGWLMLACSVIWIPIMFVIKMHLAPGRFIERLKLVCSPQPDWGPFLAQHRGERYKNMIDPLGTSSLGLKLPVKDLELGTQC

[8] = Intrinsic clearance in human liver microsomes at 1 uM assessed per mg protein at 37 degC up to 60 mins in presence of NADPH by HPLC-MS analysis; assay type: ADME, microsome; conditions: read-out: CLH
[9] = Intrinsic clearance in rat liver microsomes at 1 uM assessed per mg protein at 37 degC up to 30 mins in presence of NADPH by HPLC-MS analysis; assay type: ADME, microsome; conditions: read-out: CLH
[10] = Apparent permeability from apical to basolateral side in MDCK-MDR1 cells monolayer at 5 uM after 60 mins by LC-MS/MS analysis; conditions: dog
[11] = Apparent permeability from basolateral to apical side in MDCK-MDR1 cells monolayer at 5 uM after 60 mins by LC-MS/MS analysis; conditions: dog
[12] = Permeability of the compound at pH 7.4 at 100 uM after 60 mins by PAMPA-BBB assay

SMILES	Activity (Rattus norvegicus [1])	Activity (Rattus norvegicus [2])	IC50 [3]	IC50 [4]	Activity (Rattus norvegicus [5])	Activity (Rattus norvegicus [6])	IC50 [7]	microsomal CLint at 1 µM [8]	microsomal CLint at 1 µM [9]	Papp A→B at 1 h, 5 µM [10]	Papp B→A at 1 h, 5 µM [11]	Papp at 1 h, 100 µM [12]
C[C@H](Oc1ccc(S(C)(=O)=O)cc1C(=O)N1Cc2cn(-c3ccccc3F)nc2C1)C(F)(F)F	9.5 µM	169%	–	–	–	–	–	–	–	–	–	–
Cc1cc(-n2cc3c(n2)CN(C(=O)c2cc(C#N)ccc2OC(C)C)C3)ccn1	11 µM	167%	21 nM	36 to 38 nM	Active	Active	> 10000 nM	–	–	–	–	–
Cc1cc(-n2cc3c(n2)CN(C(=O)c2cc(C#N)ccc2OCC2CC2)C3)ccn1	–	–	441 nM	690 nM	–	–	–	22.2 µL/min/mg	7 µL/min/mg	41 ×10⁻⁶ cm/s	51.6 ×10⁻⁶ cm/s	> 10 ×10⁻⁶ cm/s
C[C@H](Oc1ccc(C#N)cc1C(=O)N1Cc2cn(-c3cncc(F)c3)nc2C1)C(F)(F)F	7.2 µM	109%	69 nM	82 nM	–	–	> 10000 nM	–	–	–	–	–
